Experimental data from ChEMBL document CHEMBL4673255, “Acylated 1H-1,2,4-Triazol-5-amines Targeting Human Coagulation Factor XIIa and Thrombin: Conventional and Microscale Synthesis, Anticoagulant Properties, and Mechanism of Action” (J Med Chem, 2020).
Calls of active or inactive are those of the source. The rule behind the calls is not given here.

What was measured:
[1] = molecular target: T1, Coagulation factor XII (Homo sapiens) (UniProt P00748); assay: Inhibition of human coagulation factor XIIA in presence of Boc-Gln-Gly-Arg-AMC as fluorogenic substrate at 1 uM measured at 1 min interval for 1 hr by fluorometric assay relative to control
T1 sequence (whole entry): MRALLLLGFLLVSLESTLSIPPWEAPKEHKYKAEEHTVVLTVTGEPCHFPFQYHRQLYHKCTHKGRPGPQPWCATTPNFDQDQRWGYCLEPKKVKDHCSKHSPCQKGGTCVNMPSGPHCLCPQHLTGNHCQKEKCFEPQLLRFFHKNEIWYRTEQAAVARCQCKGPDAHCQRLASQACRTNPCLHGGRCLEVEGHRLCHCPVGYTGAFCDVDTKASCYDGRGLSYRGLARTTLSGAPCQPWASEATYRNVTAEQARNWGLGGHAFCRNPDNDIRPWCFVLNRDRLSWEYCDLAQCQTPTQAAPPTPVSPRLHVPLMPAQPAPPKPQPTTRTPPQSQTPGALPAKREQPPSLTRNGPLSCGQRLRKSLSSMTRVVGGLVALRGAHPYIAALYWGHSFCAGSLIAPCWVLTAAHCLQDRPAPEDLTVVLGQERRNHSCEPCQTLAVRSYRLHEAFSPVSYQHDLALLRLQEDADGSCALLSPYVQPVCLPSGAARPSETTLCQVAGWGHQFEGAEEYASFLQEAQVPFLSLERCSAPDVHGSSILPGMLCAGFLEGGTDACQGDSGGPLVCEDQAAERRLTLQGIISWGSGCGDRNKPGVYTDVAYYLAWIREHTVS
How it was run: (§1)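 Screening of crude microscale amide-coupling products. Conversion was measured by 1H NMR and product content normalised to 76 µmol/L in DMSO, then tested at 1 µM and 100 nM in the fluorogenic FXIIa or thrombin assay. A 0-conversion reaction served as blank. Percent inhibition is from triplicates.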

Coagulation factor X = Coagulation factor X (Homo sapiens, UniProt P00742); assay: Inhibition of human coagulation factor Xa using Boc-Ile-Glu-Gly-Arg-AMC as fluorogenic substrate measured at 1 min interval for 1 hr by fluorometric assay
[2] = molecular target: T1, Coagulation factor XII (Homo sapiens); assay: Inhibition of human coagulation factor XIIA using Boc-Gln-Gly-Arg-AMC as fluorogenic substrate at 100 nM measured at 1 min interval for 1 hr by fluorometric assay relative to control; how it was run: as §1
Plasma [3] = assay: Anticoagulant activity in human platelet-rich plasma assessed as reduction in TF-induced thrombin generation by measuring endogenous thrombin potential at 100 uM preincubated for 15 mins followed by TF addition by Z-Gly-Gly-Arg-AMC substrate based calibrated automated thrombography (reference value: 1203 +/- 44 AU.min/L); format: functional; details: 0.25 h
How it was run: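 Tissue-factor-triggered homogeneous thrombin generation followed by fluorogenic substrate cleavage. Read-outs: clotting time (T1/2), peak amplitude (Amax, AU/L), time to peak (Tmax) and ETP (AU·min/L). DMSO and buffer served as controls. n = 3, mean ± SD.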

Plasminogen = Plasminogen (Homo sapiens, UniProt P00747); assay: Inhibition of human plasmin using Mes-dArg-Phe-Arg-AMC as fluorogenic substrate measured at 1 min interval for 1 hr by fluorometric assay
HepG2 = assay: Cytotoxicity against human HepG2 cells assessed as reduction in cell viability at 100 uM incubated for 48 hrs by alamar blue assay relative to control; format: cell-based; details: hepg2, 48 h
[4] = molecular target: T1, Coagulation factor XII (Homo sapiens); assay: Time dependent inhibition of human coagulation factor XIIA using Boc-Gln-Gly-Arg-AMC as fluorogenic substrate at 0.5 to 132 uM by fluorescence assay; details: dose 0.0005-132 µM, in the assay text read “0.5 nM to 132 uM” for “0.5 to 132 uM”
How it was run: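 Buffer: Tris-Cl pH 7.4 with NaCl, MgCl2, CaCl2, 0.1% BSA and 0.01% Triton X-100. Fluorescence (ex 355/em 460 nm) read kinetically every 87 s for up to 180 min. IC50 calculated at each time point and plotted against time.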

Blood = assay: Anticoagulant activity in human blood assessed as increase in activated partial thromboplastin time at 300 uM incubated for 1 min by aPTT reagent based assay relative to control; format: functional
How it was run: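 Compounds were tested at 300 µM, and the increase was expressed relative to DMSO. The doubling concentration (EC2×) is the concentration prolonging aPTT twofold. At least triplicate, mean ± SD.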

[5] = Inhibition of porcine trypsin using Z-Gly-Gly-Arg-AMC as fluorogenic substrate measured at 1 min interval for 1 hr by fluorometric assay; parameters: species or system Sus scrofa
Plasma [6] = assay: Antiplatelet activity in […] assessed as inhibition of thrombin-induced platelet aggregation at 1 to 10 uM by light transmission aggregometry; format: functional; details: Homo sapiens, dose 1-10 µM
Plasma [7] = assay: Antiplatelet activity in […] assessed as inhibition of MDA-MB-231-induced platelet aggregation at 100 nM by light transmission aggregometry; format: functional; details: Homo sapiens
Plasma [8] = assay: Antiplatelet activity in […] assessed as inhibition of MDA-MB-231-induced platelet aggregation at 10 uM by light transmission aggregometry; format: functional; details: Homo sapiens
Plasma [9] = assay: Antiplatelet activity in […] assessed as inhibition of MDA-MB-231-induced platelet aggregation by light transmission aggregometry; format: functional; details: Homo sapiens, dose 0.1-10 µM
Plasma [10] = assay: Antiplatelet activity in human platelet-rich plasma assessed as inhibition of thrombin induced platelet activation by measuring reduction in ATP release preincubated for 20 mins followed by thrombin addition and measured after 10 mins by luciferin-based luminescence assay; format: functional, cell-free; details: time 30.0 min
How it was run: (§2)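 Platelet activation measured as dense-granule ATP release by firefly luciferase bioluminescence. Compound-treated platelets were activated with MDA-MB-231 cells, thrombin or TRAP-6. TRAP-6-induced signal was set as 100%. Triplicate, mean ± SD.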

[11] = molecular target: T1, Coagulation factor XII (Homo sapiens); assay: Binding affinity to human plasma coagulation factor XIIA assessed as compound-adduct formation at molar ratio of 1:20 preincubated for 4 mins followed by desalination and measured after 5 mins by SEC/ESI-TOF mass spectra analysis; format: cell-free
How it was run: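 β-FXIIa incubated with inhibitor at a 1:20 molar ratio, then size-exclusion chromatography coupled to ESI-MS to measure the mass of enzyme–inhibitor complexes. Further runs checked complex stability to probe reversibility.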

Plasma [12] = assay: Antiplatelet activity in human platelet-rich plasma assessed as inhibition of TRAP6 induced platelet activation by measuring reduction in ATP release at 1 uM preincubated for 20 mins followed by TRAP6 addition and measured after 10 mins by luciferin-based luminescence assay; format: functional, cell-free; details: time 30.0 min; how it was run: as §2
Plasma [13] = assay: Antiplatelet activity in human platelet-rich plasma assessed as inhibition of MDA-MB-231 induced platelet activation by measuring reduction in ATP release preincubated for 20 mins followed by tumor cell addition and measured after 30 mins by luciferin-based luminescence assay; format: functional, cell-free; details: time 50.0 min; how it was run: as §2
Plasma [14] = assay: Antiplatelet activity in human platelet-rich plasma assessed as inhibition of TRAP6 induced platelet activation by measuring reduction in ATP release at 10 uM preincubated for 20 mins followed by TRAP6 addition and measured after 10 mins by luciferin-based luminescence assay; format: functional, cell-free; details: time 30.0 min; how it was run: as §2
CCF-STTG1 = assay: Cytotoxicity against human CCF-STTG1 cells assessed as reduction in cell viability at 100 uM incubated for 48 hrs by alamar blue assay relative to control; format: cell-based; details: ccf-sttg1, 48 h

Plasminogen, sequence (P00747 97-580 limits assumed): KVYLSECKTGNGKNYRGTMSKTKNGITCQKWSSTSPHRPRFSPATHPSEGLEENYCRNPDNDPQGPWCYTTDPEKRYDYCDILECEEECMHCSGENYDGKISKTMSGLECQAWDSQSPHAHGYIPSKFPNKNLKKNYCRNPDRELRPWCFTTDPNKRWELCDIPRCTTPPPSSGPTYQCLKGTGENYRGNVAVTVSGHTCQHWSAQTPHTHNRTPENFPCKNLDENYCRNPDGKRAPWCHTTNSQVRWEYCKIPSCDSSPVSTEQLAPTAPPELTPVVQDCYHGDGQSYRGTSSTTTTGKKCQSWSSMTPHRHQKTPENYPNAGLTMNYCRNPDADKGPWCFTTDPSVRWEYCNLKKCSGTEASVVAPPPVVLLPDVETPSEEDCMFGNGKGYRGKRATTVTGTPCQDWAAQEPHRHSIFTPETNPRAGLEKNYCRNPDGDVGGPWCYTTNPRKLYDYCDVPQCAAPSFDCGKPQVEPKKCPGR
Plasminogen, sequence (P00747 581-810 limits assumed): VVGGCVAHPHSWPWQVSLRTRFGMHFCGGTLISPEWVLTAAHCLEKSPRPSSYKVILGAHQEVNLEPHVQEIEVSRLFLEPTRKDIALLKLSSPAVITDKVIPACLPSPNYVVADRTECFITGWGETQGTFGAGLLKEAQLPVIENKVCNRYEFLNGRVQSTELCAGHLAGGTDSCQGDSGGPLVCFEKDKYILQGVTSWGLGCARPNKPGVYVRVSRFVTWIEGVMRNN
Coagulation factor X, sequence (P00742 41-179 limits assumed): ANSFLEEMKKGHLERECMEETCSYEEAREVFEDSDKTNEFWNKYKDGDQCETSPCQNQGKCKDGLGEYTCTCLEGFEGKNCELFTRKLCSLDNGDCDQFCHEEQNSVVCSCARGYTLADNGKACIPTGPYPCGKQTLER
Coagulation factor X, sequence (P00742 235-488 limits assumed): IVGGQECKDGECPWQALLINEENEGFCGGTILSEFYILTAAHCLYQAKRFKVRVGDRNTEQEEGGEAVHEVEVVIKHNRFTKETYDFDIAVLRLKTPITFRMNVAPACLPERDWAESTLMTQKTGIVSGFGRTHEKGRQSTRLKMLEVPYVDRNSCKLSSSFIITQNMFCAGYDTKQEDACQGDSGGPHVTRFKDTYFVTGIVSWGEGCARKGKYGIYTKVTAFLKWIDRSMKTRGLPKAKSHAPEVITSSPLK

Row | inhibition [1] [%] | IC50 (Coagulation factor X) [µM] | inhibition [2] [%] | IC50 (Plasminogen) [µM] | TDI [4] | IC50 [5] [µM] | Activity [11] | Structure (SMILES) | Activity (Plasma [3]) [AU.min/L] | Activity (HepG2) [%] | Activity (Blood) [%] | inhibition (Plasma [6]) | inhibition (Plasma [7]) | inhibition (Plasma [8]) | inhibition (Plasma [9]) | inhibition (Plasma [10]) | inhibition (Plasma [12]) | inhibition (Plasma [13]) | inhibition (Plasma [14]) | Activity (CCF-STTG1) [%]
1 | 98 | > 5 | 77 | > 5 | Active | > 5 | – | Nc1nc(-c2ccccn2)nn1C(=O)c1cccc2ccccc12 | 738 | 8 | 176 | – | – | – | – | – | – | – | – | –
2 | 77 | – | 19 | > 5 | – | > 5 | inactive | Nc1nc(-c2ccccn2)nn1C(=O)c1ccc2ccccc2c1 | 2160 | 25 | 212 | Active | inactive | Active | Dose-dependent effect | Dose-dependent effect | inactive | Dose-dependent effect | Active | 36
